Compound activity (PubChem)
Sampled rows, rich in hits. Any-hit rate of the full collection: about 5.5%.
KCC2 mod = KCC2 (human) Cl- transport modulation | Q9H2X9 | AID 1456 | KCC2 cells, thallium flux FluoZin-2 fluorescence | hit rate 2.2% among 190,000 | B-score of Tl+ flux slope (higher = more flux/activation; lower = inhibition) at 10 µM;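 active = thallium flux slope and its plate-corrected score both differing from the plate sample mean at a set confidence after two filtering rounds, in either direction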;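 note: slope of fluorescence scaled to starting intensity during 10 to 20 s after thallium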
Target sequence (Q9H2X9 whole entry, looked up): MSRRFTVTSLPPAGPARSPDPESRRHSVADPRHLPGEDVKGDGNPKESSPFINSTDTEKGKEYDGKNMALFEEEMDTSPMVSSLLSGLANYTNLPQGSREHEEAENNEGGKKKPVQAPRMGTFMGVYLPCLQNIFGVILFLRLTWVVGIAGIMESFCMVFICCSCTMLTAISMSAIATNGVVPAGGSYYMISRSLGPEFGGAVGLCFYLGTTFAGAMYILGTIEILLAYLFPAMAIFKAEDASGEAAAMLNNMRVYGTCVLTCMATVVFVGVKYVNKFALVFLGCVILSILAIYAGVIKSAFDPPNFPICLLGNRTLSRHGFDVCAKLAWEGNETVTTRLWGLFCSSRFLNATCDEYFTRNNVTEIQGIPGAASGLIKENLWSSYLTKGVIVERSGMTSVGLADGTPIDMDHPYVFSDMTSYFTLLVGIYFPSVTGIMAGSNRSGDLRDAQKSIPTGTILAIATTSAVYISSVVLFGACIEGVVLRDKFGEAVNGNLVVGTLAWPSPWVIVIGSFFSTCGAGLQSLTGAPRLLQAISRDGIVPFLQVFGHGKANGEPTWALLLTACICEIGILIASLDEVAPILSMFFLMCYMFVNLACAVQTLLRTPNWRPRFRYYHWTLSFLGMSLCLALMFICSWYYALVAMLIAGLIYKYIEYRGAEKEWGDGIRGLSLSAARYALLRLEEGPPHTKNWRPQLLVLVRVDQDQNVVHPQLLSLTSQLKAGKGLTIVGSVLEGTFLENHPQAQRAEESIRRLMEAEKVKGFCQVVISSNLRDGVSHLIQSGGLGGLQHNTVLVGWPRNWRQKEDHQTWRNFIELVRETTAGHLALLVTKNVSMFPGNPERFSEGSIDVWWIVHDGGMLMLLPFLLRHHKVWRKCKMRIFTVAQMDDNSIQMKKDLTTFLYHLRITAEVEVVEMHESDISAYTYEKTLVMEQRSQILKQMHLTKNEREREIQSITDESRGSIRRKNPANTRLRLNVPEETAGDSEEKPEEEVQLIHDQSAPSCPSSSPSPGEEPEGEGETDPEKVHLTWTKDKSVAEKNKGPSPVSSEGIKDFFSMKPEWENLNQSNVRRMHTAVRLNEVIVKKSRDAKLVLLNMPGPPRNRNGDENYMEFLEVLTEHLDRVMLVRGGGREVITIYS
WT yeast gro inh = growth inhibition of WT yeast, mitochondrial fusion screen | inhibition, % at 10 µM | hit rate 2.1% among 190,000 | AID 1362 | mitochondrial fusion phenotypic screen, WT strain; in the data active = inhibition above about 58%; tested in S. cerevisiae
BB579 growth dn = yeast BB579 growth reduction in restrictive medium. S. cerevisiae BB579 growth, OD615, 48 h. inhibition, % at 10 µM. hit rate 0.51% among 140,000;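 active = inhibition above a set limit, 3 SD over the mean compound inhibition, cut at about 44% in these data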
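Material: Saccharomyces cerevisiae DeaD strain BB579, replicative lifespan model yeast; buffer or medium: CSMM-D restrictive synthetic medium containing dextrose (glucose); compound: 10 µM single dose, DMSO 0.25%; timing: 48 h compound exposure at 30 °C after 4 h preincubation; signal: turbidity as optical density at 615 nm; benchmarks: positive control amphotericin B 10 µg/mL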
RAM inhibit = inhibitors of the yeast RAM network. S. cerevisiae dse1pr::URA3 reporter, 5-FOA growth OD615, 2 d; analog-sensitive cbk1-as2 kinase mutant strain. inhibition, % at 50 µM. hit rate 1.8% among 190,000;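 active = inhibition above a set limit, 3 SD over mean compound inhibition, cut at about 8.4% in these data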;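 note: 0% = DMSO-only wells with no growth and 100% = 10 µM 1-NA-PP1 full growth; inhibition rescues growth on 5-FOA so higher OD means more RAM inhibition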
Yeast lifespan up = yeast lifespan extension | S. cerevisiae growth with nicotinamide, OD615; deaD strain in restrictive glucose medium | inhibition of the nicotinamide effect, % at 10 µM | hit rate 0.68% among 130,000 | AID 775;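 active = inhibition above a set limit, placed 3 SD over the median of all compounds, cut at about 26% in these data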;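 note: 0% = nicotinamide-treated wells and 100% = cells grown without nicotinamide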
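Material: Modified budding yeast, DeaD strain | Medium: Restrictive glucose medium | Probe or stimulus: 1.5 mM nicotinamide | Dosing: Single dose 10 µM compound, 0.25% DMSO | Times: 48 h at 30 °C | Technique: OD615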
KCC2 secondary = confirmation of human KCC2 transport modulators | shares compounds with KCC2 mod | HEK293-KCC2, thallium flux, FluoZin2 fluorescence; hits give high values | normalised thallium flux (F/F0 slope) at 10 µM | hit rate 15% among 3,700;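 active = thallium flux slope above the same plate's solvent-only control mean plus 3 SD; inconclusive = the two replicate wells disagree; inactive = no significant difference from solvent-only control wells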
KCC2 bumet counter = thallium flux despite bumetanide block in KCC2 cells, secondary assay 3 | HEK293-KCC2 + bumetanide/ouabain, thallium flux FluoZin2; hits give high values | shares compounds with KCC2 mod | normalized thallium flux at 10 µM | hit rate 49% among 3,700;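 active = thallium entry rate above the same plate's blocked-transporter control wells by more than 3 SD; inconclusive = the two repeat wells disagree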;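 note: raw slope of fluorescence over initial fluorescence between 10 and 20 s after thallium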
KCC2 secondary2 = KCC2 (human) modulation, second secondary assay; shares compounds with KCC2 mod; HEK293-KCC2, thallium flux FluoZin2 fluorescence; actives lie on both sides; F/F0 rise rate, 10–20 s post-thallium; normalized thallium flux at 10 µM; hit rate 23% among 3,700; AID 1715;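 active = thallium flux slope more than 3 SD above or below the plate's solvent-only control mean, mostly below; inconclusive = the two repeat wells disagreed; inactive = no significant shift from solvent-only controls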;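 note: raw slope with 0.1% DMSO as baseline and bumetanide as block control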
HEK counter1 = parental HEK flux effect, counter-screen; thallium flux rate (normalised fluorescence) at 10 µM; shares compounds with KCC2 mod; hit rate 46% among 3,700; HEK293 parental cells, thallium flux FluoZin2, ouabain; baseline-ratio fluorescence slope, 10–20 s after thallium; AID 1716;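 active = thallium flux rate significantly above the same plate's solvent-only control wells, beyond their mean plus 3 SD; inconclusive = the two replicate wells gave conflicting results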
KCC2 ouabain = confirmation of human KCC2 modulators with ouabain. shares compounds with KCC2 mod. hit rate 48% among 3,700. AID 1717. raw Tl+ flux slope (below DMSO = inhibition, above = activation) at 10 µM. HEK293-KCC2, thallium flux FluoZin2 fluorescence; bidirectional: low = inhibitor, high = activator;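 active = thallium flux slope beyond 3 SD from same-plate DMSO control mean in most replicates, usually higher, sometimes lower; inconclusive = repeat tests gave conflicting results; inactive = no significant difference from controls in most replicates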;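 note: slope of initial-normalized fluorescence between seconds 10 and 20 after thallium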
HEK counter2 = counter-screen for KCC2 modulators: effect in parental HEK293 cells; shares compounds with KCC2 mod; thallium flux slope at 10 µM; hit rate 33% among 3,700; AID 1718; thallium flux FluoZin-2 fluorescence slope;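 active = thallium flux slope above the same plate's solvent-control mean plus 3 SD in both duplicate wells; inconclusive = duplicate wells that disagreed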;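 note: run without ouabain in cells lacking the KCC2 cotransporter; slope of fluorescence scaled to its starting value between 10 and 20 s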
* marks the source's active call; other numbers are inactive results; u = inconclusive; x = no result given.

SMILES | KCC2 mod | WT yeast gro inh | BB579 growth dn | RAM inhibit | Yeast lifespan up | KCC2 secondary | KCC2 bumet counter | KCC2 secondary2 | HEK counter1 | KCC2 ouabain | HEK counter2
S=c1[nH]nc(-c2ccc3ccccc3n2)n1-c1ccc(Cl)cc1 | 14* | 12 | -19 | 5 | 6 | 0.0069 | 0.032* | 0.043* | 0.029* | 0.037* | 0.026*
CCOc1cc(/C=N/NC(N)=O)cc(Br)c1OCC(=O)Nc1ccccc1C | -0.81 | -6 | -19 | 3 | 0 | x | x | x | x | x | x
O=C1/C(=C/c2cccs2)NC(=S)N1C1CC1 | 43* | 4 | -12 | 1 | -6 | 0.016* | 0.089* | 0.049* | 0.06* | 0.07* | 0.033*
COc1ccc(OC)c(C(=O)COC(=O)c2c(OC)cccc2OC)c1 | 0.74 | -10 | -30 | 1 | -11 | x | x | x | x | x | x
CCOc1ccccc1N1CCN(c2nc3ccccc3nc2C(C#N)C(=O)OC)CC1 (stereo not drawn) | x | 0 | 12 | 1 | -16 | 0.0058 | 0.0042 | 0.029 | 0.0068 | 0.018 | 0.01
O=C1OCCC1Sc1nc2ccccc2c(=O)n1Cc1ccc(F)cc1 (stereo not drawn) | 39* | 5 | -21 | 4 | -4 | 0.025* | 0.14* | u | 0.062* | 0.097* | 0.033*
Cc1cc(C)n2cc(CSc3ncn[nH]3)nc2n1 | 0.38 | -1 | x | 0 | x | x | x | x | x | x | x
C=C(C)CNC(=S)NN=C1c2ccccc2-c2ccccc21 | 28* | 70* | x | 4 | x | 0.0068 | 0.075* | 0.046* | 0.026* | 0.055* | 0.027*
O=C(NC(=S)Nc1ccccc1Cl)c1cncc(C#Cc2ccccc2)c1 | 12* | x | x | x | x | 0.01 | 0.015* | 0.036 | 0.011* | 0.03 | u
Cc1ccc(NC(=S)NC(=O)c2c(-c3ccccc3Cl)noc2C)cc1 | 5.4* | 5 | -42 | 2 | 24 | 0.0075 | 0.035* | 0.028 | 0.015* | 0.037* | u
COc1cc(-n2c(=O)c3ccccc3n(Cc3cc(=O)n4ccccc4n3)c2=O)cc(OC)c1OC | 1.9 | -4 | -71 | 1 | -2 | x | x | x | x | x | x
Cc1cccc(/C=N/NC(=O)C(C)Nc2cccc3ccccc23)n1 (stereo not drawn) | x | 65 | -35 | 1 | -11 | 0.0083 | 0.0055 | 0.031 | 0.0043 | 0.018 | 0.011
O=C(Nc1nc2c(s1)CN(Cc1ccccc1)CC2)C1CCCC1 | -3* | 5 | x | 1 | x | 0.0082 | 0.0059 | 0.033 | 0.0075 | u | 0.011
CC(C)C(c1nnnn1Cc1ccco1)N1CCN(c2nc3ccccc3s2)CC1 (stereo not drawn) | -0.56 | 23 | -39 | 1 | 3 | x | x | x | x | x | x
O=C(Nc1ccc(-c2nc3ccccc3[nH]2)cc1)c1ccccc1NS(=O)(=O)c1ccc(F)cc1 | -4.6* | -9 | -51 | 6 | 4 | 0.0077 | 0.0042 | 0.029 | 0.0073 | 0.015* | 0.01
FC(F)(F)c1cc(-c2ccco2)nc(N2CCN(Cc3ccccc3)CC2)n1 | x | 64 | -27 | 0 | -14 | x | x | x | x | x | x
CCSc1cc(N2CCCC2)nc(-c2ccc(C)cc2)n1 | 1.2 | -10 | -34 | 0 | 0 | x | x | x | x | x | x
CS(=O)(=O)N(CC(=O)NCc1ccc2c(c1)OCO2)Cc1ccccc1 | -0.19 | 12 | -6 | 0 | -4 | x | x | x | x | x | x
COc1ccc(-c2cc(C(=O)N3CCN(Cc4ccccc4)CC3)no2)cc1OC | -3.4* | 18 | -50 | 0 | 7 | 0.017 | u | 0.022* | 0.0077 | 0.014 | 0.01
S=C(NCc1cccnc1)Nc1ccc(Oc2ccccc2)cc1 | -3.9* | 12 | x | 0 | x | 0.0065 | 0.0043 | 0.022* | 0.0073 | u | 0.011
O=S1(=O)N=C(N(Cc2cccs2)c2ccc(O)cc2)c2ccccc21 | 0.13 | 7 | x | 1 | x | x | x | x | x | x | x
c1ccc(-c2noc(-c3ccccc3-c3ccccc3)n2)cc1 | 5.6* | 72* | -12 | 2 | -15 | 0.0064 | 0.0037 | 0.032 | 0.0074 | 0.019 | 0.01
COc1ccc(OCCN2C(=O)NC(C)(c3ccc(C)cc3)C2=O)cc1 (stereo not drawn) | 4* | 8 | -32 | -1 | 10 | 0.0081 | 0.0054 | 0.034 | 0.0042 | 0.019 | 0.011
CCc1nc2sc3c(c2c(=O)n1N)CCC3 | x | -4 | 39 | 0 | -13 | x | x | x | x | x | x
Cc1ccc(SC(c2ccccc2)C(Cn2cncn2)C(=O)c2ccccc2)cc1 (stereo not drawn) | 0.44 | 5 | -7 | 3 | -8 | x | x | x | x | x | x
SMILES | KCC2 mod | WT yeast gro inh | BB579 growth dn | RAM inhibit | Yeast lifespan up | KCC2 secondary | KCC2 bumet counter | KCC2 secondary2 | HEK counter1 | KCC2 ouabain | HEK counter2
O=[N+]([O-])C(/C=C(\Cl)[N+](=O)[O-])=C(N1CCCCC1)N1CCCCC1 | 0.7 | -12 | x | 2 | x | x | x | x | x | x | x
O=C(NCC1CCCO1)C(c1ccc(N2CCOCC2)cc1)N(C(=O)Cn1nnc2ccccc21)c1ccccc1F (stereo not drawn) | 1.2 | -2 | x | 0 | x | x | x | x | x | x | x
COc1ccc(NS(=O)(=O)c2cc([N+](=O)[O-])ccc2N/N=C\c2c(C)[nH]c3ccccc23)cc1 | -0.58 | 56 | -65 | 6 | 3 | x | x | x | x | x | x
CC(Cc1cccs1)NC(=S)Nc1ccc(Cl)c(Cl)c1 (stereo not drawn) | 6.7* | 57 | 4 | 3 | -3 | 0.0069 | 0.019* | 0.028 | 0.0084* | 0.021* | u
COCC(=O)N(CCc1ccc(OC)c(OC)c1)Cc1cc2cc(C)ccc2nc1Cl | -1 | -4 | x | 1 | x | x | x | x | x | x | x
O=C(CSc1ncn[nH]1)Nc1cc(S(=O)(=O)N2CCCC2)ccc1Cl | 0.1 | -17 | x | 2 | x | x | x | x | x | x | x
O=C(CNc1ccccc1)N/N=C/c1c[nH]c2ccccc12 | -0.39 | -1 | -20 | 0 | -7 | x | x | x | x | x | x
Cc1nn(-c2ccccc2)c2sc(-c3n[nH]c(=S)o3)cc12 | 6.3* | -4 | 72* | 0 | -23 | 0.014* | 0.028* | 0.032 | 0.014* | u | 0.013*
COCCNC(C)C(=O)C12CC3CC(CC(C3)C1)C2 (stereo not drawn) | 9* | -6 | 17 | 1 | -4 | 0.0053 | 0.0046 | 0.027 | 0.0075 | 0.018 | 0.01
CC(C)(C)C1C/C(=C/c2ccccn2)C(=O)/C(=C/c2ccccn2)C1 (stereo not drawn) | -3.4* | 69* | x | 0 | x | 0.011 | 0.0094* | 0.03 | 0.0095* | 0.023 | u
Cc1cc(S(=O)(=O)NCC(C)C)ccc1OCC(=O)N1CCOCC1 | -0.39 | -3 | 13 | 3 | -5 | x | x | x | x | x | x
CCn1cc(CNC(=S)Nc2cccc(Cl)c2C)cn1 | 1.5 | -1 | x | 2 | x | x | x | x | x | x | x
CCN(CC)Cc1c(O)ccc2c(C)c(CC(=O)OC)c(=O)oc12 | x | 3 | -37 | 1 | -7 | 0.0073 | u | 0.033 | 0.0077 | 0.019 | 0.012
Cc1ccc(N=Nc2c(C)[nH]n(C(N)=S)c2=O)cc1C | 16* | 60* | -19 | 1 | -6 | 0.0084 | 0.067* | 0.031 | 0.021* | 0.06* | 0.009
